Data: ChEMBL document CHEMBL4308878, “Discovery of covalent enzyme inhibitors using virtual docking of covalent fragments” (Bioorg Med Chem Lett, 2019)
pKi: −log10 of the molar value. Activity calls are given as the source filed them. The calls are words filed in the database; no cut-off is given here.

Assays:
Cathepsin B [1] = biological target: T1, Cathepsin B (Homo sapiens, UniProt P07858); experiment: Inhibition of cathepsin B (unknown origin) assessed as ratio of Kinact to Ki using Z-Arg-Arg-AMC as substrate after 5 mins by fluorimetric method
Procathepsin L [2] = biological target: T2, Procathepsin L (Homo sapiens, UniProt P07711); experiment: Inhibition of cathepsin L (unknown origin) assessed as ratio of Kinact to Ki using Z-Phe-Arg-AMC as substrate after 5 mins by fluorimetric method
Target sequence in this assay (P07711 114-333 limits assumed): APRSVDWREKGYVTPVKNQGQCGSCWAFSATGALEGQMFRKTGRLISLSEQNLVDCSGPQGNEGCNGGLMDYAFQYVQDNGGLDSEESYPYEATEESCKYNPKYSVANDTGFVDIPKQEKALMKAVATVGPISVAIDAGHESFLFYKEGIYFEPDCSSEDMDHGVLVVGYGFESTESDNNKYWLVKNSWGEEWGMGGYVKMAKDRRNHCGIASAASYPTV

Procathepsin L [3] = biological target: T2, Procathepsin L; experiment: Inhibition of cathepsin L (unknown origin) using Z-Phe-Arg-AMC as substrate after 5 mins by fluorimetric method
Cathepsin B [4] = biological target: T1, Cathepsin B; experiment: Inhibition of cathepsin B (unknown origin) using Z-Arg-Arg-AMC as substrate after 5 mins by fluorimetric method
Cathepsin B [5] = biological target: T1, Cathepsin B; experiment: Inhibition of human liver cathepsin B using Z-Arg-Arg-AMC as substrate preincubated for 60 mins followed by substrate addition and measured at 1 min interval for 20 mins consecutively at every 15 mins for 2 hrs by fluorescence assay
Procathepsin L [6] = biological target: T2, Procathepsin L; experiment: Irreversible inhibition of human liver cathepsin L at 50 uM using Z-FR-AMC as substrate preincubated for 3 hrs followed by compound washout measured by gel filtration assay
Outline: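 Cathepsin L (10 nM) was preincubated with inhibitor (50 μM), then passed through a gel-filtration spin column to remove free compound. Flow-through aliquots were assayed for recovery of enzyme activity at several time points.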
Target sequence in this assay (P07711 114-333 limits assumed): as above

[7] = biological target: T3, Calpain-1 catalytic subunit (Homo sapiens) (UniProt P07384); experiment: Inhibition of human calpain1 using Suc-Leu-Tyr-AMC as substrate preincubated for 60 mins followed by substrate addition and measured at 1 min interval for 20 mins consecutively at every 15 mins for 2 hrs by fluorescence assay
T3 sequence (whole entry): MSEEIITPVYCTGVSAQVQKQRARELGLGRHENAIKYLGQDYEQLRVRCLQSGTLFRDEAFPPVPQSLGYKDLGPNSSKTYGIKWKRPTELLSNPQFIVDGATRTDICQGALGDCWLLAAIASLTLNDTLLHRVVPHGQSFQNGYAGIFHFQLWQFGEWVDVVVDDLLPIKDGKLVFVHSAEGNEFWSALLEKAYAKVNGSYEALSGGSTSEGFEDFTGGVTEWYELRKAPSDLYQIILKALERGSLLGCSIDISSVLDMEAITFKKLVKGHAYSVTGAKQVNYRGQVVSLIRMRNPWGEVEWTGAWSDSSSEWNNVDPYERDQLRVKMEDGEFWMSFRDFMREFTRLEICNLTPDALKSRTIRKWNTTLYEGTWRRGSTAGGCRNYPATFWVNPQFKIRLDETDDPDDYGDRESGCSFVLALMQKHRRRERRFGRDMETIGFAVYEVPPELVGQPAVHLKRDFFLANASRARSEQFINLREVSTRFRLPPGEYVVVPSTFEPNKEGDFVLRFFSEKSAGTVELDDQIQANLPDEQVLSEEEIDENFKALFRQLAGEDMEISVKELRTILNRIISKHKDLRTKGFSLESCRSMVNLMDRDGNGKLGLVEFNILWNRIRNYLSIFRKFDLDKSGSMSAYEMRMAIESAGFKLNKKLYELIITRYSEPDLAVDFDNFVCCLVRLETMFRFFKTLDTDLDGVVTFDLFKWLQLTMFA

[8] = biological target: T4, Ubiquitin carboxyl-terminal hydrolase 8 (Homo sapiens) (UniProt P40818); experiment: Inhibition of recombinant USP8 catalytic domain (unknown origin) using Ubiquitin-Lys-TAMRA as substrate preincubated for 60 mins followed by substrate addition and measured at 6 mins interval for 4 hrs by fluorescence assay
T4 sequence (whole entry): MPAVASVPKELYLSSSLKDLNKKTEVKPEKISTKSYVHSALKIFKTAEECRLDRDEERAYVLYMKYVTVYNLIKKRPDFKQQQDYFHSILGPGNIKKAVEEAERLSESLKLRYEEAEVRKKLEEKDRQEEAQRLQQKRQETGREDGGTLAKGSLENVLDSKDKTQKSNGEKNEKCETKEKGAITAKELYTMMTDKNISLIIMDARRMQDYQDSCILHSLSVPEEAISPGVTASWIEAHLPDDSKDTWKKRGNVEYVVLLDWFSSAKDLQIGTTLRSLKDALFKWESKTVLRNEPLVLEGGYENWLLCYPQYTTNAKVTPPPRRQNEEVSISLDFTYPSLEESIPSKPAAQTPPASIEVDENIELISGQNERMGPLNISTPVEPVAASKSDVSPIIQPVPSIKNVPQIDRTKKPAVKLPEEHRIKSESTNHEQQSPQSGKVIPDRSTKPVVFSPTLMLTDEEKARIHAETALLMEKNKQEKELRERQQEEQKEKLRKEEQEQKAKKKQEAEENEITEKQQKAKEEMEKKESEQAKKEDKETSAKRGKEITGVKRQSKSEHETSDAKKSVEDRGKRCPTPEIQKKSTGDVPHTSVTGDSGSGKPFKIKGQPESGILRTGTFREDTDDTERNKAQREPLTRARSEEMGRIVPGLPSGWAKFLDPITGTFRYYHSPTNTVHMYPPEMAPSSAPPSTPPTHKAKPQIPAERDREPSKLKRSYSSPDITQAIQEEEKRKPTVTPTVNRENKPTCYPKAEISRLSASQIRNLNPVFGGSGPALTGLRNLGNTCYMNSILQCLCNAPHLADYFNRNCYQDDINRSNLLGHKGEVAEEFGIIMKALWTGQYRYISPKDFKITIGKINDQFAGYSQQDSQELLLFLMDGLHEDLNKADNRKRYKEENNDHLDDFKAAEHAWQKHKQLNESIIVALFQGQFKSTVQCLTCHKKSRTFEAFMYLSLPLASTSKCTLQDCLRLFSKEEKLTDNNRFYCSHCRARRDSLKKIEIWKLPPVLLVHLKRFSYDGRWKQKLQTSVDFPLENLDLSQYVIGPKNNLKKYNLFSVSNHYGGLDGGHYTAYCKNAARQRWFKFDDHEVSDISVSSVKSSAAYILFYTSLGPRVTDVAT

[9] = biological target: T4, Ubiquitin carboxyl-terminal hydrolase 8 (Homo sapiens); experiment: Inhibition of recombinant USP8 catalytic domain (unknown origin) using Ubiquitin-Lys-TAMRA as substrate measured at 6 mins interval for 4 hrs by fluorescence assay
Procathepsin L [10] = biological target: T2, Procathepsin L; experiment: Inhibition of human liver cathepsin L assessed as ratio of Kinact to Ki using Z-FR-AMC as substrate measured at 1 min interval for 20 mins followed by every 15 mins for 2 hrs by fluorescence assay
Target sequence in this assay (P07711 114-333 limits assumed): as the sequence (P07711 114-333 limits assumed) above

Procathepsin L [11] = biological target: T2, Procathepsin L; experiment: Competitive inhibition of human liver cathepsin L using Z-FR-AMC as substrate measured at 1 min interval for 20 mins followed by every 15 mins for 2 hrs by fluorescence assay
[12] = biological target: T3, Calpain-1 catalytic subunit (Homo sapiens); experiment: Inhibition of human calpain1 using Suc-Leu-Tyr-AMC as substrate measured at 1 min interval for 20 mins followed by every 15 mins for 2 hrs by fluorescence assay
Cathepsin B [13] = biological target: T1, Cathepsin B; experiment: Inhibition of human liver cathepsin B using Z-Arg-Arg-AMC as substrate measured at 1 min interval for 20 mins followed by every 15 mins for 2 hrs by fluorescence assay
Procathepsin L [14] = biological target: T2, Procathepsin L; experiment: Inhibition of human liver cathepsin L using Z-FR-AMC as substrate measured at 1 min interval for 20 mins followed by every 15 mins for 2 hrs by fluorescence assay

`O=C(N[C@H](/C=C/S(=O)(=O)c1ccccc1)CCc1ccccc1)[C@H](Cc1ccccc1)NC(=O)N1CCOCC1` gave a Ratio (Cathepsin B [1]) of 15500 M⁻¹ s⁻¹, a Ratio (Procathepsin L [2]) of 240000 M⁻¹ s⁻¹ and a pKi (Procathepsin L [3]) of 6.00. For the same compound, the Kinact (Procathepsin L [3]) was 0.24 s⁻¹, the pKi (Cathepsin B [4]) was 4.96 and the Kinact (Cathepsin B [4]) was 0.17 s⁻¹.

For `CS(=O)(=O)/C=C/CNC(=O)COc1ccc(Br)cc1Br`, the inhibition (Cathepsin B [5]) was “inactive”, the inhibition (Procathepsin L [6]) was “Active” and the inhibition [7] was “inactive”. For the same compound, the inhibition [8] was “inactive”, the inhibition [9] was “inactive” and the Ratio (Procathepsin L [10]) was 5 M⁻¹ s⁻¹. The pKi (Procathepsin L [11]) was 4.23, the Kinact (Procathepsin L [11]) was 0.0003 s⁻¹ and the inhibition [12] was “inactive”. For the same compound, the inhibition (Cathepsin B [13]) was “inactive”.

`O=C(N[C@H](/C=C/S(=O)(=O)c1ccccc1)CCc1ccccc1)[C@H](Cc1cc(I)c(O)c(I)c1)NC(=O)N1CCOCC1` gave a Ratio (Cathepsin B [1]) of 1.06e+06 M⁻¹ s⁻¹, a Ratio (Procathepsin L [2]) of 389000 M⁻¹ s⁻¹ and a pKi (Procathepsin L [3]) of 6.14. For the same compound, the Kinact (Procathepsin L [3]) was 0.28 s⁻¹, the pKi (Cathepsin B [4]) was 6.47 and the Kinact (Cathepsin B [4]) was 0.36 s⁻¹.

`C[C@@H](Oc1ccc(Br)cc1Br)C(=O)NC/C=C/S(C)(=O)=O` gave a pKi (Procathepsin L [14]) of 3.84 and a Kinact (Procathepsin L [14]) of 0.0006 s⁻¹.
